The record followed here is ChEMBL document CHEMBL3588826, “Chimeric derivatives of functionalized amino acids and α-aminoamides: compounds with anticonvulsant activity in seizure models and inhibitory actions on central, peripheral, and cardiac isoforms of voltage-gated sodium channels” (Bioorg Med Chem, 2015).

Molecules are shown by their SMILES. Activity calls are given as the source filed them. The rule behind the calls is not given here.

For series [1], the system named is Rattus norvegicus. In words: Toxicity in po dosed Sprague-Dawley rat assessed as changes in clinical chemistry parameters administered via gavage. Format: organism-based. The conditions noted are these: in vivo. In short, it runs like this:
(§1)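 Non-GLP 7-day repeated-dose study in female Sprague-Dawley rats given oral gavage at 20, 60 and 180 mg/kg/day. Endpoints were weight bearing, gait coordination, respiratory rate, relative organ weights, clinical chemistry and gross pathology, with NOAEL determined.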

The next series concerns the target Cytochrome P450 2C19 (Homo sapiens, UniProt P33261). In words: Inhibition of human CYP2C19 at 10 uM. Format: ADME. The method in brief:
(§2)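 Test compound at 10 μM against a human CYP450 panel (CYP1A2, 2B6, 2C8, 2C9, 2C19, 2D6, 3A4/5). Direct inhibition was measured, and time-dependent inhibition was measured after a 30-min preincubation.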

For a further series, the target named is T1, Cytochrome P450 1A2 (Homo sapiens, UniProt P05177).
T1 sequence (P05177 whole entry): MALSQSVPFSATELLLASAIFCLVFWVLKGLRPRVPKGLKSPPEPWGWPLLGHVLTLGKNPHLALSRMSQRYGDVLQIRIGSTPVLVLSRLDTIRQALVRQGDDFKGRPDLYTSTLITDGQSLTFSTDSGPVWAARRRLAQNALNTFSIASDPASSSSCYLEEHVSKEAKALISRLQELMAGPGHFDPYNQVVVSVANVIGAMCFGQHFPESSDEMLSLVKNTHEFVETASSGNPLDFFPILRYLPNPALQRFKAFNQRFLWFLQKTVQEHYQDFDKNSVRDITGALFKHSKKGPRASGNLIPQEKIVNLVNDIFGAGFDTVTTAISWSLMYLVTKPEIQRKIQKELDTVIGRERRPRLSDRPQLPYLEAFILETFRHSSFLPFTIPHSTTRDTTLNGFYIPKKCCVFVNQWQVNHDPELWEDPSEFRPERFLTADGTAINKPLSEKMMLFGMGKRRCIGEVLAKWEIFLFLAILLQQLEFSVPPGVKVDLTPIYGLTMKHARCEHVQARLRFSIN
In words: Inhibition of human CYP1A2 at 10 uM. Format: ADME. In short, it runs like this: as §2

Series [2] can be described thus: Half life in Sprague-Dawley rat at 5 mg/kg, iv. The class given is ADME, organism-based. The conditions noted are these: in vivo. The method in brief: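 Pharmacokinetics in Sprague-Dawley rats given a single iv dose of 5 mg/kg or an oral dose of 20 mg/kg.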
In series [3] the test system is Rattus norvegicus. In words: Toxicity in po dosed Sprague-Dawley rat assessed as changes in respiratory rate administered via gavage. The class given is organism-based. The conditions noted are these: in vivo. The method in brief:
as §1

The test system of a further series is Mus musculus. In words: Anticonvulsant activity in ip dosed albino Carworth Farms No. 1 mouse measured at 0.25 hrs by 6Hz (32 mA) psychomotor seizure test. Format: functional. The conditions noted are these: Carworth Farms No. 1, ip. The method in brief: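 Screened under the NIH anticonvulsant program in male albino Carworth Farms No. 1 mice (ip) and male albino Sprague-Dawley rats (ip or oral). Protection tested by maximal electroshock or 6 Hz (32 mA) psychomotor stimulation.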

Series [4] addresses Sodium channel protein type 9 subunit alpha (Homo sapiens) (UniProt Q15858). In words: Inhibition of human Nav1.7 expressed in HEK293 cells assessed as half-maximal voltage for steady state activation at 10 uM by whole cell patch-clamp electrophysiology (reference value: -27.13 +/-4.01 mV). Format: cell-based. A general note: In patch-clamp work, channel activity is measured electrically.

Series [5] has as its target Sodium channel protein type 1 subunit alpha (Homo sapiens) (UniProt P35498). In words: Frequency-dependent inhibition of human Nav1.1 expressed in HEK293 cells assessed as current amplitude at 10 uM by whole cell patch-clamp electrophysiology. Format: cell-based. The method in brief:
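Stable HEK293 lines expressing hNav1.1, rNav1.3, hNav1.7 or hNav1.5 were recorded by whole-cell voltage clamp at room temperature, with 10 μM compound versus 0.1% DMSO. A 30-pulse train was applied, and the read-out was the fraction of current remaining at the last pulse normalized to the first. Nav1.5 used hyperpolarized protocols.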

A short description of series [6]: Behavioural toxicity in ip dosed albino Sprague-Dawley rat measured at 2 hrs. The class given is organism-based. The conditions noted are these: in vivo.
The species entered for series [7] is Rattus norvegicus. In words: Effect on steady state activation of voltage-gated sodium channel in rat embryonic cortical neurons at 10 uM by whole cell patch-clamp electrophysiology. In short, it runs like this: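 Rat embryonic day 19 cortical neurons, cultured 7–10 days, were whole-cell voltage-clamped at room temperature with 1–2 MΩ electrodes, with compound at 10 μM and 0.1% DMSO as control. Fast inactivation: 500 ms prepulses, then a test pulse. Activation: conductance G = I/(Vm − Vrev). V1/2 and k came from Boltzmann fits to individual cells, averaged (mean ± SEM), 5–7 cells per condition.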

The nature of series [8]: Protective index, ratio of TD50 for behavioural toxicity in ip dosed albino Sprague-Dawley rat to ED50 for anticonvulsant activity in ip dosed MES albino Sprague-Dawley rat model. Format: organism-based. The conditions noted are these: in vivo, read-out: Ratio TD50/ED50. The method in brief:
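Male albino Sprague-Dawley rats were dosed ip or orally. […] Protective index = TD50/ED50, the ED50 taken from maximal electroshock by the same route.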

Series [9] deals with Sodium channel protein type 9 subunit alpha (Homo sapiens) (UniProt Q15858). In words: Inhibition of human Nav1.7 expressed in HEK293 cells assessed as transition of channels to slow-inactivated state at 10 uM measured at -50 mV by whole cell patch-clamp electrophysiology. Format: cell-based. In short, it runs like this:
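HEK293 cells stably expressing hNav1.1, rNav1.3, hNav1.7 or hNav1.5 were grown in DMEM with 10% FBS. Recordings were whole-cell voltage clamp at room temperature, with 10 μM compound versus 0.1% DMSO. Slow inactivation at −50 mV was calculated as 1 minus normalized peak INa. Nav1.5 used hyperpolarized protocols. Data are from 5–6 cells.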

Series [10] in a line: Protective index, ratio of TD50 for neurotoxicity in ip dosed albino Carworth Farms No. 1 mouse to ED50 for anticonvulsant activity in ip dosed MES albino Carworth Farms No. 1 mouse model. The class given is toxicity, organism-based. The conditions noted are these: in vivo, read-out: Ratio TD50/ED50. The method in brief: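 Male albino Carworth Farms No. 1 mice were dosed ip. Protective index = TD50/ED50, the ED50 taken from the ip maximal electroshock test.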

Series [11] can be described thus: Neurotoxicity in ip dosed albino Carworth Farms No. 1 mouse measured at 0.25 hrs by rotarod test. The class given is toxicity, organism-based. The conditions noted are these: in vivo.
Series [12] concerns Rattus norvegicus. In words: Toxicity in po dosed Sprague-Dawley rat assessed as adverse effects administered via gavage. The conditions noted are these: in vivo. Format: organism-based. The method in brief: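 Non-GLP 7-day repeated-dose study in female Sprague-Dawley rats, given by oral gavage at 20, 60 and 180 mg/kg/day. Endpoints: weight bearing, gait coordination, respiratory rate, relative organ weights, clinical chemistry and gross pathology, giving a NOAEL. The ratio divides the NOAEL by the oral MES ED50.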

Series [13] has as its system Rattus norvegicus. In words: Toxicity in po dosed Sprague-Dawley rat assessed as gross pathological changes administered via gavage. The conditions noted are these: in vivo. Format: organism-based. The method in brief:
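Non-GLP repeated-dose study: female Sprague-Dawley rats given compound by oral gavage once daily for 7 days at 20, 60 and 180 mg/kg/day. Endpoints included weight bearing, gait coordination, respiratory rate, relative organ weights (liver, spleen, thymus), clinical chemistry and gross pathology; NOAEL derived.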

The next series relates to CAD. In words: Frequency-dependent inhibition of voltage-gated sodium channel in mouse CAD cells assessed as decrease in current amplitude at 30 uM by whole cell patch-clamp electrophysiology. The class given is cell-based. In short, it runs like this: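 CAD cells, whole-cell voltage clamp at room temperature, with compound at 1, 10 or 30 μM against 0.1% DMSO. Thirty identical test pulses were given at 10 Hz. Current was normalized as peak at pulse N over pulse 1, and the maximal decrement was read at the end of the train. One-way ANOVA with Dunnett's test; 4–10 cells per condition.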

Sodium channel protein type 9 subunit alpha (Homo sapiens), sequence (Q15858 whole entry, looked up): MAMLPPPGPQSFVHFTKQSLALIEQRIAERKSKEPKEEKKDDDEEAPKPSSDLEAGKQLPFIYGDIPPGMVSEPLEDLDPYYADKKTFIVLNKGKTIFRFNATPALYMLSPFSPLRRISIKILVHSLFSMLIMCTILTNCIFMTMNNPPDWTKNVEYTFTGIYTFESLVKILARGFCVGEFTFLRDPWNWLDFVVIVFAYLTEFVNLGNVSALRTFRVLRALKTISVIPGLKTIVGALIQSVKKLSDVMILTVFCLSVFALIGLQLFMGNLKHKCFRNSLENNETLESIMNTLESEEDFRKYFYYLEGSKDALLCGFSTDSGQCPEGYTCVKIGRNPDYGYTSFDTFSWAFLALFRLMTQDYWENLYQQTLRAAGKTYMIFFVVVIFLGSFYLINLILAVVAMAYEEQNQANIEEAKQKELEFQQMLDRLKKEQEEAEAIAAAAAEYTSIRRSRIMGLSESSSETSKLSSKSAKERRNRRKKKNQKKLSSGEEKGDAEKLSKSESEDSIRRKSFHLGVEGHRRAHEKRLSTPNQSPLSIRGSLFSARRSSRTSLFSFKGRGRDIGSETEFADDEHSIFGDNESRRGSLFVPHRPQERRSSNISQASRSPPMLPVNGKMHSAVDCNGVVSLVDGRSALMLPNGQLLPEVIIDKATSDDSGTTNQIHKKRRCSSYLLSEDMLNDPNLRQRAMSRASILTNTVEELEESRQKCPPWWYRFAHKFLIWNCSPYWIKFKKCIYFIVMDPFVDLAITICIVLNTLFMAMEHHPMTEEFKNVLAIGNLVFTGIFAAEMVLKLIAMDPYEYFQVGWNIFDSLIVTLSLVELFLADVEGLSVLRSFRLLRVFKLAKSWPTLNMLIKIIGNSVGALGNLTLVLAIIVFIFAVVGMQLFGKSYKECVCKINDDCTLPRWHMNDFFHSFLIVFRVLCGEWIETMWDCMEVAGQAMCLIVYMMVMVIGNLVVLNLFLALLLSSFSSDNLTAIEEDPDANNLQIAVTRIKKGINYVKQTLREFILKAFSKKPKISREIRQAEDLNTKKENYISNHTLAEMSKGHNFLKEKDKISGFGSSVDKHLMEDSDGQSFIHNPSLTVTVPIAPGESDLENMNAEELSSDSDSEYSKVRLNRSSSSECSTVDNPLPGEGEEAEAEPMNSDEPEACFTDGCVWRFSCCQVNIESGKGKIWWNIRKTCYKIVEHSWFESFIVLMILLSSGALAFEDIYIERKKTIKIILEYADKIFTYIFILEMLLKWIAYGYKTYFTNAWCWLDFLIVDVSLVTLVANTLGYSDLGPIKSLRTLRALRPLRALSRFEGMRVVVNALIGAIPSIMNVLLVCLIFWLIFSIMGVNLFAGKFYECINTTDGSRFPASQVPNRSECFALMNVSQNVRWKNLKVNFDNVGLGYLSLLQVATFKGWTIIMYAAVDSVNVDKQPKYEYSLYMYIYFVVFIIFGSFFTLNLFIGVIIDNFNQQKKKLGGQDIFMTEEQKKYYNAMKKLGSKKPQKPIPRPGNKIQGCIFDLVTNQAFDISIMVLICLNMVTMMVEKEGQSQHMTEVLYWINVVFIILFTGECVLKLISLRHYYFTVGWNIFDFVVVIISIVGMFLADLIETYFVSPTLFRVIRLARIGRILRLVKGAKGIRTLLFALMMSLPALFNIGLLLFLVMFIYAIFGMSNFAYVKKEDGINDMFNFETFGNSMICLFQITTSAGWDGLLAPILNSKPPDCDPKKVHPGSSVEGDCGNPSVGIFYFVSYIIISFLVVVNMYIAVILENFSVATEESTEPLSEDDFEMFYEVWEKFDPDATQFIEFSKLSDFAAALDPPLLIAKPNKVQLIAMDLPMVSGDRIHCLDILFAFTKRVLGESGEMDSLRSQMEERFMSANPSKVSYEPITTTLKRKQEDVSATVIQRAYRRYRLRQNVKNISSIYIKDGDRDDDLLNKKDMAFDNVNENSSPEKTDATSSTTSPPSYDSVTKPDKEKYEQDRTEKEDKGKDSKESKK
Cytochrome P450 2C19, sequence (P33261 whole entry): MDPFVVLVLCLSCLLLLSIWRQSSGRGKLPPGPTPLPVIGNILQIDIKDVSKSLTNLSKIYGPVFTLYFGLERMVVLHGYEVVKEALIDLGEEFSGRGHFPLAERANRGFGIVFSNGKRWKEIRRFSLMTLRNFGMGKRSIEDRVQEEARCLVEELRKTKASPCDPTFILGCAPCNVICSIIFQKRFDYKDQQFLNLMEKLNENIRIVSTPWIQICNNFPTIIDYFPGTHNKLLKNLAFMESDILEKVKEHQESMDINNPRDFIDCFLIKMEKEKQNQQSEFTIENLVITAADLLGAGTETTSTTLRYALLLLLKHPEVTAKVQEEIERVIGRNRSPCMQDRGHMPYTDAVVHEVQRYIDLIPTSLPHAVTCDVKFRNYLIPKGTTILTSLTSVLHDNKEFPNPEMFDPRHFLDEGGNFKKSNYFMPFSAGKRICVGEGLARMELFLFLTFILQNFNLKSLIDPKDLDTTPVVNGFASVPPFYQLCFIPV

In general, half-life refers to the time in which the quantity being followed falls by half. A high value points to slow decline. Usually ED50 stands for the dose that gives a 50% effect, or the effect in half of the subjects. By inhibition is commonly meant the percentage by which the read-out fell short of the control. A word on the TD50: it is the 50% point of the dose-response relation for the toxic effect studied. The low end stands for greater toxicity, the high end for lower toxicity. By NOAEL is commonly meant the highest dose or exposure tested at which no adverse effect was seen. In the case of `COC[C@@H](NC(C)=O)C(=O)NCc1ccc(Oc2cccc(OC(F)(F)F)c2)cc1`, the Activity entry with Rattus norvegicus [1], in the series with Rattus norvegicus [3] and with Rattus norvegicus [13] was “Toxic” in each case. Besides, the “inhibition (INH)” value on Cytochrome P450 2C19 and against Cytochrome P450 1A2 was “Not Active” throughout. In [2], the half-life is 1.75 h. The same compound came in with an ED50 in the series on Mus musculus of 15 mg/kg. For the same compound, the V1/2 in series [4] was -25 mV. In [5], the inhibition result was “inactive”. The compound further gave a TD50 at 2 h in series [6] of 54 mg/kg. In addition, the outcome in the series listed under Rattus norvegicus [7] was inactive. Further, the values for the selectivity ratio in series [8] and in [10] were 9.5 and 6.2, respectively. The inhibition entry in series [9] was “Active”. This compound also gave a TD50 at 0.25 h in series [11] of 40 mg/kg. For the same compound, in the series with Rattus norvegicus [12], the NOAEL is on record as 60 mg/kg/day. In addition, in the series on CAD, the inhibition was determined as 44%.
